# Data: ChEMBL document CHEMBL3351667, “A chemical tuned strategy to develop novel irreversible EGFR-TK inhibitors with improved safety and pharmacokinetic profiles” (J Med Chem, 2014)
# How the values were obtained:
# hERG (KCNH2) [1] = biological target: T1, hERG (KCNH2) (Homo sapiens, UniProt Q12809); assay: Inhibition of human ERG assessed as reduction in channel currents at 10 uM
# NCI-H1975 [2] = assay: cells; format: functional, cell-based; conditions: Homo sapiens, NCI-H1975, 48 h
# hERG (KCNH2) [3] = biological target: T1, hERG (KCNH2); assay: Inhibition of human ERG assessed as reduction in channel currents at 1 uM
# [4] = biological target: Receptor tyrosine-protein kinase erbB-2 (Homo sapiens, UniProt P04626); assay: Inhibition of wild type HER2 (unknown origin) incubated for 5 mins by HTRF assay
# A-431 = assay: cells; format: functional, cell-based; conditions: Homo sapiens, A-431, 48 h
# [5] = biological target: Epidermal growth factor receptor (Homo sapiens, UniProt P00533, T790M); format: protein assay
# [6] = biological target: Epidermal growth factor receptor (Homo sapiens, UniProt P00533);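 note: inhibition of wild-type EGFR read out by HTRF, with a 5 min incubation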
# SW-620 = assay: Growth inhibition of human SW620 cells at 5 uM; format: functional; conditions: read-out: GI
# [7] = AUC (0 to infinity) in BALB/c mouse at 10 mg/kg, po after 24 hrs by LC/MS/MS method; format: ADME, organism-based, Plasma; design: dose 10 mg/kg, route oral, time infinity; conditions: BALB/c, plasma
# [8] = Intrinsic clearance in dog liver microsomes assessed per mg protein at 1 uM in presence of NADPH after 0.5 to 30 mins by LC/MS/MS method; format: ADME, Canis lupus familiaris; conditions: read-out: CLH
# Cytochrome P450 2D6 = Cytochrome P450 2D6 (Homo sapiens, UniProt P10635); assay: Inhibition of CYP2D6 in human hepatic microsomes after 20 mins by LC/MS/MS method; format: ADME, Liver
# [9] = Intrinsic clearance in human liver microsomes assessed per mg protein at 1 uM in presence of NADPH after 0.5 to 30 mins by LC/MS/MS method; format: ADME; conditions: read-out: CLH
# [10] = Ratio of drug level in lung to plasma in BALB/c mouse at 30 mg/kg, po after 6 hrs by LC/MS/MS method; format: ADME, organism-based; design: dose 30 mg/kg, route oral
# How it was run: (§1)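 BALB/c mice received a single oral dose of 30 mg/kg. Drug concentrations in lung, brain and plasma were measured at multiple time points over 6 h. Mean tissue levels are expressed as a lung/plasma/brain ratio, with plasma set to 1.0.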
# [11] = Ratio of drug level in brain to plasma in BALB/c mouse at 30 mg/kg, po after 6 hrs by LC/MS/MS method; format: ADME, organism-based; design: dose 30 mg/kg, route oral; conditions: read-out: BPR; how it was run: as §1
# Cytochrome P450 2C9 = Cytochrome P450 2C9 (Homo sapiens, UniProt P11712); assay: Inhibition of CYP2C9 in human hepatic microsomes after 20 mins by LC/MS/MS method; format: ADME, Liver
# [12] = Cmax in BALB/c mouse at 10 mg/kg, po after 24 hrs by LC/MS/MS method; format: ADME, organism-based; design: dose 10 mg/kg, route oral; conditions: in vivo
# [13] = Oral bioavailability in BALB/c mouse at 10 mg/kg after 24 hrs by LC/MS/MS method; format: ADME, organism-based; conditions: in vivo
# [14] = Intrinsic clearance in mouse liver microsomes assessed per mg protein at 1 uM in presence of NADPH after 0.5 to 30 mins by LC/MS/MS method; format: ADME; conditions: read-out: CLH
# Cytochrome P450 2C19 = Cytochrome P450 2C19 (Homo sapiens, UniProt P33261); assay: Inhibition of CYP2C19 in human hepatic microsomes after 20 mins by LC/MS/MS method; format: ADME, Liver
# Mus musculus = assay: Apparent volume of distribution in BALB/c mouse at 10 mg/kg, po after 24 hrs by LC/MS/MS method; format: ADME, organism-based; design: dose 10 mg/kg, route oral; conditions: in vivo
# [15] = Intrinsic clearance in rat liver microsomes assessed per mg protein at 1 uM in presence of NADPH after 0.5 to 30 mins by LC/MS/MS method; format: ADME; conditions: read-out: CLH
# NCI-H1975 [16] = assay: Antitumor activity against human NCI-H1975 cells xenografted in nude mouse assessed as reduction in tumor growth at 30 mg/kg/day, ig relative to untreated control; format: functional; conditions: route intragastric
# [17] = Apparent clearance in BALB/c mouse at 10 mg/kg, po after 24 hrs by LC/MS/MS method; format: ADME, organism-based; design: dose 10 mg/kg, route oral; conditions: BALB/c, in vivo, read-out: CL(app)
# Cytochrome P450 3A4 = Cytochrome P450 3A4 (Homo sapiens, UniProt P08684); assay: Inhibition of CYP3A4 in human hepatic microsomes after 20 mins by LC/MS/MS method; format: ADME, Liver
# Cytochrome P450 1A2 = biological target: T2, Cytochrome P450 1A2 (Homo sapiens, UniProt P05177); assay: Inhibition of CYP1A2 in human hepatic microsomes after 20 mins by LC/MS/MS method; format: ADME, Liver
# T2 sequence (P05177 whole entry): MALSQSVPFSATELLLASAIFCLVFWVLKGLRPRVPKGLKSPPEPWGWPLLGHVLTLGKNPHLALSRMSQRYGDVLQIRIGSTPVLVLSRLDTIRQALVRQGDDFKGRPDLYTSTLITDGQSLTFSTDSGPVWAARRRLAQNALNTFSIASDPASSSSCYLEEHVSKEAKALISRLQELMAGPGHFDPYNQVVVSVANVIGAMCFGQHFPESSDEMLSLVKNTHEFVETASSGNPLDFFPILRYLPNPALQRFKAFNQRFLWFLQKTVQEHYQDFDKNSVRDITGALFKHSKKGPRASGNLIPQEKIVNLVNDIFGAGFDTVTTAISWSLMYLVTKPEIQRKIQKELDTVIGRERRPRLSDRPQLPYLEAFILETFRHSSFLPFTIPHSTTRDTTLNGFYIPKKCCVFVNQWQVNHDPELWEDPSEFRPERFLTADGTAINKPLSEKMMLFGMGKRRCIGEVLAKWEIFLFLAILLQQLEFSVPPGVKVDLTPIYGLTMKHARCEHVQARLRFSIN
# [18] = Intrinsic clearance in monkey liver microsomes assessed per mg protein at 1 uM in presence of NADPH after 0.5 to 30 mins by LC/MS/MS method; format: ADME, Macaca mulatta; conditions: rhesus monkey, read-out: CLH
# Chain of Epidermal growth factor receptor (Homo sapiens, UniProt P00533) (P00533 whole entry): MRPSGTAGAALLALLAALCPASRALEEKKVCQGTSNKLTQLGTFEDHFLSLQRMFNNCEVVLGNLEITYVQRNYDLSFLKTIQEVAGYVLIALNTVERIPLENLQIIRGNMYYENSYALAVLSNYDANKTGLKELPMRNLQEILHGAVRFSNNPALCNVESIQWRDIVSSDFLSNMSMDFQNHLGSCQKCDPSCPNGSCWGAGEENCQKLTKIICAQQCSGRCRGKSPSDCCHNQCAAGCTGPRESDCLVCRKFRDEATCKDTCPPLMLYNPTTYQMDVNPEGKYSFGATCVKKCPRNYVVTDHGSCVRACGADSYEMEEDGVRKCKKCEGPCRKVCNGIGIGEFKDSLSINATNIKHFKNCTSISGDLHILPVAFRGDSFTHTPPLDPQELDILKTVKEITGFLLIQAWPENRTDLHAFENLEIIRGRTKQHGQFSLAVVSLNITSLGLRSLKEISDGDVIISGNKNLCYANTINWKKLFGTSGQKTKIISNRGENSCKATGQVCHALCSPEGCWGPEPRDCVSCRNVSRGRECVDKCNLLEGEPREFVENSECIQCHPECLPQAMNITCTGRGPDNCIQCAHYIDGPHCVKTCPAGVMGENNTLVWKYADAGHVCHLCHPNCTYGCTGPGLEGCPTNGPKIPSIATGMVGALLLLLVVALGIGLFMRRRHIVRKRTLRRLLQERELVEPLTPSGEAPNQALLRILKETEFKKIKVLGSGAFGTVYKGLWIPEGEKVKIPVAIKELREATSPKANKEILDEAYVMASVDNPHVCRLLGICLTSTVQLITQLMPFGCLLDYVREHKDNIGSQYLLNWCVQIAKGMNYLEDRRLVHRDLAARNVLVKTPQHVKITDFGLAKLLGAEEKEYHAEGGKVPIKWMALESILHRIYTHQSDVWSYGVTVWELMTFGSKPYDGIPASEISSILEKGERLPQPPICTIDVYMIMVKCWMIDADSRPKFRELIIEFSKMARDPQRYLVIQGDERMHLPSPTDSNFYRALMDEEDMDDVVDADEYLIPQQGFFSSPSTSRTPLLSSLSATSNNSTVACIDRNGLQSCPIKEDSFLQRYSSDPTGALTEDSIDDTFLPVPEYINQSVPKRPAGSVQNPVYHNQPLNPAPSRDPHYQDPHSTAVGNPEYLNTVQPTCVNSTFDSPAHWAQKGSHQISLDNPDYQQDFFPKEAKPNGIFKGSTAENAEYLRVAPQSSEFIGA
# Chain of Epidermal growth factor receptor (Homo sapiens, UniProt P00533, T790M) (P00533 25-1210 T790M limits assumed): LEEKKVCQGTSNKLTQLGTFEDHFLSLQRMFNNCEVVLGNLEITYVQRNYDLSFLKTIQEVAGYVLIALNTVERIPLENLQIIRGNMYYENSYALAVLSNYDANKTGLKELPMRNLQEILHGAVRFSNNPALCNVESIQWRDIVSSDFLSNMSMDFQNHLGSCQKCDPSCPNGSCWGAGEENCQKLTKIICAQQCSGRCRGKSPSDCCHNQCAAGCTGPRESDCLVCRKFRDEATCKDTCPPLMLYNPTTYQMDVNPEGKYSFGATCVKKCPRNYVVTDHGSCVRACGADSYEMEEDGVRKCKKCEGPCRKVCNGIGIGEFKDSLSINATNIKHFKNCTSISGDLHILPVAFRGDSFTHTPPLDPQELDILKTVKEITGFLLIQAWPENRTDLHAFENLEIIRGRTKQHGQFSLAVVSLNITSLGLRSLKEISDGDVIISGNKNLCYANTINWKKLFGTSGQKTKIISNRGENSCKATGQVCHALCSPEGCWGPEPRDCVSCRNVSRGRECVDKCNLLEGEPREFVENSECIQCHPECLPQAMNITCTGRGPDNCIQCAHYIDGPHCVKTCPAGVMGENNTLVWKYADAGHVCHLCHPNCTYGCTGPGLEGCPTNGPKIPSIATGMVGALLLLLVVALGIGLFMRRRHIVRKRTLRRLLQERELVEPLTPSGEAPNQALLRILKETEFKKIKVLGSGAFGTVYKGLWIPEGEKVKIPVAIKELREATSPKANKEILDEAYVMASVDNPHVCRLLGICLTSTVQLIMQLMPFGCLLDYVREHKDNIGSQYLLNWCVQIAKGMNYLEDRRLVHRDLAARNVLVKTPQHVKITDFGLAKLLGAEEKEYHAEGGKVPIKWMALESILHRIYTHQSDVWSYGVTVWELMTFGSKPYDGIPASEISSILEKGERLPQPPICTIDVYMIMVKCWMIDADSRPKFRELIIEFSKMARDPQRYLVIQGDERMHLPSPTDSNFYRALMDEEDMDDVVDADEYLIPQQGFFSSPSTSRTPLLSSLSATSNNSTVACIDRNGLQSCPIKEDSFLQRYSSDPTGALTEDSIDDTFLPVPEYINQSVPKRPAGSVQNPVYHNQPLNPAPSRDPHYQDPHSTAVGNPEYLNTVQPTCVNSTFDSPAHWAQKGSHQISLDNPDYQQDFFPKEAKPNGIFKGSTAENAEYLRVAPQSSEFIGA
# Chain of Receptor tyrosine-protein kinase erbB-2 (P04626 whole entry): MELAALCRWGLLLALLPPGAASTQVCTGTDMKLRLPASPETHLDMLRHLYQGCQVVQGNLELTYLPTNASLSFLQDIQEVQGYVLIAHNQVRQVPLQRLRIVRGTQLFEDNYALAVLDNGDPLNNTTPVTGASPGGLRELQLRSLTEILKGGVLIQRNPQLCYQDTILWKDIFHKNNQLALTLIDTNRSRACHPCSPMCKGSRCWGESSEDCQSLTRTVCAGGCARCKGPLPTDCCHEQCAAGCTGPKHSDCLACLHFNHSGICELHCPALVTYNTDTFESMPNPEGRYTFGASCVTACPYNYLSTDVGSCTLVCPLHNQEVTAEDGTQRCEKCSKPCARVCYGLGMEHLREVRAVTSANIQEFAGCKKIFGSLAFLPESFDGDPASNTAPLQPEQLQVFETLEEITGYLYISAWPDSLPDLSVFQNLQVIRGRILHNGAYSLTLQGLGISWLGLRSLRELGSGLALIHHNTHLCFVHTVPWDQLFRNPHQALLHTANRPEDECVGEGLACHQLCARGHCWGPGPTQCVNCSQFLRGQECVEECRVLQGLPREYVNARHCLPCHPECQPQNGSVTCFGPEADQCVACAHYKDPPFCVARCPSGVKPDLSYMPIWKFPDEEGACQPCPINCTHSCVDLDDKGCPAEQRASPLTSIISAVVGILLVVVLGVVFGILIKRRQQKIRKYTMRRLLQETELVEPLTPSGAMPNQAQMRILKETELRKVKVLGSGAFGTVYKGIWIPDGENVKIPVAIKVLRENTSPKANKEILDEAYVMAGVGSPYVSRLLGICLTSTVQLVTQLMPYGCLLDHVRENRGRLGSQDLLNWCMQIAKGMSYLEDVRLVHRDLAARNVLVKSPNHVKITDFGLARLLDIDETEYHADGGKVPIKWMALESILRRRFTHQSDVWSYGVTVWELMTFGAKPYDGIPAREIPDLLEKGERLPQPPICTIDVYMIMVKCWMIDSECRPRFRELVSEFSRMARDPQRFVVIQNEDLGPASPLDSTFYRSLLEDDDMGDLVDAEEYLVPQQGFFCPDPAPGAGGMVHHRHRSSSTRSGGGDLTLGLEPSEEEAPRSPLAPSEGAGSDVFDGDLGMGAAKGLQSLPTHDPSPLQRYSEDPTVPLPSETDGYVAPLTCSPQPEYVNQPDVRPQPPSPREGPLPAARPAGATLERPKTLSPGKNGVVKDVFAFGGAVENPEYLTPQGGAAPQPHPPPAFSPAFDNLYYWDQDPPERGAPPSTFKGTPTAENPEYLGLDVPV
# T1 sequence (Q12809 whole entry): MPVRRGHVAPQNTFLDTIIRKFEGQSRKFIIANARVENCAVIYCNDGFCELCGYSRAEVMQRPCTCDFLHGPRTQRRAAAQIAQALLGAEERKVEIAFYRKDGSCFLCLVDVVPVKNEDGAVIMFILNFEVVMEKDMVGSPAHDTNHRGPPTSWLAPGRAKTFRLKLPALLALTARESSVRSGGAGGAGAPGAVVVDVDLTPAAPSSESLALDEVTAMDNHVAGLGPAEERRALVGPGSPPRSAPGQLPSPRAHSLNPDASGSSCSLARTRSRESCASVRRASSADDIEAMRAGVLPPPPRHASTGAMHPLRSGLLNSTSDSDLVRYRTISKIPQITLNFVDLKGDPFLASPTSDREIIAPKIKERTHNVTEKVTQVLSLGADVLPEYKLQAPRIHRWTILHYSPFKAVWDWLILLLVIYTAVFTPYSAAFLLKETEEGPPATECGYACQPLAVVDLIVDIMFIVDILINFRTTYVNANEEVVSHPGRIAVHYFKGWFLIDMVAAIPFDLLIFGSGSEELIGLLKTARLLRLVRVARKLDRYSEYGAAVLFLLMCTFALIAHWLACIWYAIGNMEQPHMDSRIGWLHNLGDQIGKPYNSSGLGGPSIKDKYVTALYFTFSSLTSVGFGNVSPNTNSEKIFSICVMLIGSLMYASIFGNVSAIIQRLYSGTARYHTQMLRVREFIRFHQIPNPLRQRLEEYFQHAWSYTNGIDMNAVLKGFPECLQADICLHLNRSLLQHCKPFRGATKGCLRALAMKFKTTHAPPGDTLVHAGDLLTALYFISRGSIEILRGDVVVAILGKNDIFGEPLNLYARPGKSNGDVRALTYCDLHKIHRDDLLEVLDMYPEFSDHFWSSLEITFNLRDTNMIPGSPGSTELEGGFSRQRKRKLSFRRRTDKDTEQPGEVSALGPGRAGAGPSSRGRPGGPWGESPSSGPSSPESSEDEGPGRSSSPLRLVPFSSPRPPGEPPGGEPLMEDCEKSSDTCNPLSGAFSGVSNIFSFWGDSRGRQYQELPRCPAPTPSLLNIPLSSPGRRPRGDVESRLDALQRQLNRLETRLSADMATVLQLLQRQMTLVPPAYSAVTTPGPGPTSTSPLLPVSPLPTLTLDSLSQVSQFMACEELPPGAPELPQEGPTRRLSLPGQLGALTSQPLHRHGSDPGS
structure (smiles),measurement,setting,value
CN(C)C/C=C(/F)C(=O)Nc1cc2c(Nc3ccc(F)c(Cl)c3)ncnc2cc1O[C@H]1CCOC1,inhibition at 10 µM,hERG (KCNH2) [1],39.5%
same,IC50,NCI-H1975 [2],1530 nM
same,inhibition at 1 µM,hERG (KCNH2) [3],6.37%
same,IC50,[4],97.1 nM
same,IC50,A-431,3060 nM
same,IC50,[5],25.8 nM
CCOc1cc2ncnc(Nc3ccc(Oc4ccc(C)nc4)c(Cl)c3)c2cc1NC(=O)/C(F)=C\CN1CCCCC1,IC50,NCI-H1975 [2],6420 nM
same,IC50,[6],39.2 nM
same,IC50,A-431,24800 nM
O=C(Nc1cc2c(Nc3ccc(F)c(Cl)c3)ncnc2cc1O[C@H]1CCOC1)/C(F)=C\CN1CCOCC1,IC50,NCI-H1975 [2],3010 nM
same,IC50,A-431,10900 nM
CCOc1cc2ncnc(Nc3ccc(Oc4ccc(C)nc4)c(Cl)c3)c2cc1NC(=O)/C(F)=C/CN1CCCCC1,IC50,NCI-H1975 [2],3600 nM
same,IC50,[6],12.9 nM
same,IC50,A-431,3490 nM
same,IC50,[5],37.9 nM
COc1cccc2c1C(=O)c1c(O)c3c(c(O)c1C2=O)C[C@@](O)(C(=O)CO)C[C@@H]3O[C@H]1C[C@H](N)[C@H](O)[C@H](C)O1 [DOXORUBICIN],inhibition of growth at 5 µM,SW-620,79.8%
COc1cc2ncnc(Nc3cccc(Br)c3)c2cc1NC(=O)/C(F)=C\CN(C)C,IC50,NCI-H1975 [2],4100 nM
same,IC50,[6],5 nM
same,IC50,A-431,1200 nM
COc1cc2ncnc(Nc3ccc(OCc4cccc(F)c4)c(Cl)c3)c2cc1NC(=O)/C(F)=C\CN(C)C,IC50,NCI-H1975 [2],2000 nM
same,IC50,[6],1.3 nM
same,IC50,A-431,1690 nM
CCOc1cc2ncnc(Nc3ccc(OCc4ccccn4)c(Cl)c3)c2cc1NC(=O)/C(F)=C/CN(C)C,AUC(0-inf),[7],16.6 µM·h
same,inhibition at 10 µM,hERG (KCNH2) [1],3.06%
same,microsomal CLint at 1 µM,[8],95 µL/min/mg
same,IC50,Cytochrome P450 2D6,> 10000 nM
same,inhibition at 1 µM,hERG (KCNH2) [3],0%
same,microsomal CLint at 1 µM,[9],27 µL/min/mg
same,Kp at 6 h,[10],11
same,IC50,[6],0.18 nM
same,Kp at 6 h,[11],0.29
same,IC50,[4],1.38 nM
same,IC50,Cytochrome P450 2C9,> 10000 nM
same,Cmax,[12],2660 nM
same,bioavailability,[13],89.4%
same,microsomal CLint at 1 µM,[14],47 µL/min/mg
same,IC50,Cytochrome P450 2C19,> 10000 nM
same,Vz,Mus musculus,3.94 L/kg
same,microsomal CLint at 1 µM,[15],33 µL/min/mg
same,T/C,NCI-H1975 [16],15.6%
same,CL/F,[17],20 mL/min/kg
same,IC50,A-431,340 nM
same,IC50,Cytochrome P450 3A4,> 10000 nM
same,IC50,Cytochrome P450 1A2,> 10000 nM
same,microsomal CLint at 1 µM,[18],97 µL/min/mg
same,IC50,[5],3.77 nM
O=C(Nc1cc2c(Nc3ccc(F)c(Cl)c3)ncnc2cc1O[C@H]1CCOC1)/C(F)=C/CN1CCCCC1,IC50,NCI-H1975 [2],290 nM
same,IC50,[6],2.6 nM
same,IC50,A-431,1560 nM
same,IC50,[5],16.4 nM
CCOc1cc2ncnc(Nc3ccc(OCC4CC4)c(Cl)c3)c2cc1NC(=O)/C(F)=C\CN(C)C,IC50,NCI-H1975 [2],2980 nM
same,IC50,[6],11.2 nM
same,IC50,A-431,1340 nM
C=CC(=O)Nc1cc2c(Nc3ccc(F)c(Cl)c3)ncnc2cc1OCCCN1CCOCC1 [CANERTINIB],microsomal CLint at 1 µM,[8],26 µL/min/mg
same,microsomal CLint at 1 µM,[9],50 µL/min/mg
same,microsomal CLint at 1 µM,[14],5 µL/min/mg
same,microsomal CLint at 1 µM,[15],105 µL/min/mg
same,microsomal CLint at 1 µM,[18],221 µL/min/mg
COc1cc2ncnc(Nc3cccc(Br)c3)c2cc1NC(=O)/C(F)=C/CN(C)C,IC50,NCI-H1975 [2],3300 nM
same,IC50,[6],2.6 nM
same,IC50,A-431,2100 nM
same,IC50,[5],8.3 nM
COc1cc2ncnc(Nc3ccc(F)c(Cl)c3)c2cc1NC(=O)/C(F)=C/CN1CCOCC1,IC50,NCI-H1975 [2],2020 nM
same,IC50,[4],1540 nM
same,IC50,A-431,2630 nM
same,IC50,[5],59.8 nM
CCOc1cc2ncnc(Nc3ccc(OCc4ccccn4)c(Cl)c3)c2cc1NC(=O)/C(F)=C\CN(C)C,IC50,NCI-H1975 [2],1130 nM
CCOc1cc2ncnc(Nc3ccc(OCC4CC4)c(Cl)c3)c2cc1NC(=O)/C(F)=C/CN(C)C,IC50,NCI-H1975 [2],1190 nM
same,IC50,[6],3.6 nM
same,IC50,A-431,750 nM
same,IC50,[5],3.5 nM
O=C(Nc1cc2c(Nc3ccc(F)c(Cl)c3)ncnc2cc1O[C@H]1CCOC1)/C(F)=C/CN1CCOCC1,inhibition at 10 µM,hERG (KCNH2) [1],11.1%
same,IC50,NCI-H1975 [2],4370 nM
same,inhibition at 1 µM,hERG (KCNH2) [3],0.94%
same,IC50,[4],1570 nM
same,IC50,A-431,11500 nM
CCOc1cc2ncnc(Nc3ccc(Oc4ccc(C)nc4)c(Cl)c3)c2cc1NC(=O)/C(F)=C\CN(C)C,IC50,NCI-H1975 [2],2940 nM
same,IC50,[6],9.5 nM
same,IC50,A-431,5900 nM
COc1cc2ncnc(Nc3ccc(OCc4cccc(F)c4)c(Cl)c3)c2cc1NC(=O)/C(F)=C/CN(C)C,IC50,NCI-H1975 [2],2060 nM
same,IC50,[6],1.56 nM
same,IC50,A-431,4020 nM
same,IC50,[5],2.1 nM
O=C(Nc1cc2c(Nc3ccc(F)c(Cl)c3)ncnc2cc1O[C@H]1CCOC1)/C(F)=C\CN1CCCCC1,IC50,NCI-H1975 [2],710 nM
same,IC50,[6],2.55 nM
same,IC50,A-431,1800 nM
CCOc1cc2ncnc(Nc3ccc(Oc4ccc(C)nc4)c(Cl)c3)c2cc1NC(=O)/C(F)=C/CN(C)C,IC50,NCI-H1975 [2],2490 nM
same,IC50,[6],4.5 nM
same,IC50,A-431,1670 nM
same,IC50,[5],7.1 nM
COc1cc2ncnc(Nc3ccc(F)c(Cl)c3)c2cc1NC(=O)/C(F)=C\CN1CCOCC1,IC50,NCI-H1975 [2],1110 nM
same,IC50,A-431,830 nM
